Common to all, as to assay type: functional
The subject of one experiment is MCF7. The experiment in a line: Anticancer activity against human MCF7 cells assessed as cell viability at 10 ug after 3 hrs by trypan blue dye exclusion assay. Put shortly: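 MCF-7 cells grown in peritoneal cavity of albino mice (25–30 g) after i.p. injection of 1 × 10^6 cells/ml; aspirated day 15, washed three times in HBSS, adjusted to 1 × 10^6 cells/ml. 0.1 ml cells plus 0.1 ml compound (10 µg), 37 °C, 5% CO2, 3 h. Trypan blue (0.4%, 1:1) exclusion, haemocytometer count; % cytotoxicity versus untreated control, triplicate.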

For experiment [1], the system named is Radical scavenging activity. The experiment in a line: Antioxidant activity assessed as DPPH radical scavenging activity at 100 ug after 30 mins by ELISA. In a few lines: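 Ethanolic DPPH (200 µl) mixed with 10 µl compound solution (100 µg) in 96-well plate, 37 °C for 30 min; decrease in absorbance read at 490 nm on ELISA reader. Ascorbic acid (10 µg) standard.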
On the technique in general: DPPH is a stable violet radical that fades when it is reduced.

The subject of experiment [2] is Radical scavenging activity. The experiment in a line: Antioxidant activity assessed as DPPH radical scavenging activity after 30 mins by ELISA. Put shortly: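 DPPH discolouration in 96-well plate: 200 µl ethanolic DPPH plus 10 µl compound solution; 37 °C, 30 min; absorbance at 490 nm on ELISA reader. IC50 (concentration inhibiting 50% of free radicals) from serial dilutions below 100 µg. Ascorbic acid (10 µg) standard.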

Each structure is given as a SMILES string. The source made the active and inactive calls. No cut-off for these calls is given here.

As to `COc1cc(C2NC(=O)NC(C)=C2C(=O)Nc2ccccc2Cl)ccc1O` (centres undefined), the Activity in the experiment with MCF7 came out at 52%. For the same molecule, the result in experiment [1] was inactive.
On the same counts, the results for `CNC(=O)C1=C(C)NC(=O)NC1c1ccccc1` (centres undefined) are 27% and “inactive”.
Take `COc1ccc(C2NC(=S)NC(C)=C2C(=O)Nc2ccccc2Cl)cc1` (centres undefined): the Activity in the experiment with MCF7 is 47%. For the same molecule, the result in experiment [1] was inactive.
For `CNC(=O)C1=C(C)NC(=O)NC1c1cccc([N+](=O)[O-])c1` (centres undefined), the IC50 in experiment [2] turned out to be 63 µg. Besides, the Activity in the experiment with MCF7 worked out at 23%.
In the case of `CNC(=O)C1=C(C)NC(=S)NC1c1ccc(O)c(OC)c1` (centres undefined), in the experiment on MCF7, the Activity is given as 41%. Further, in experiment [1], the outcome was inactive.
Take `CC1=C(C(=O)Nc2ccccc2Cl)C(C(=O)/C=C/c2ccccc2)NC(=O)N1` (centres undefined): the Activity in the experiment with MCF7 was determined as 79%. For the same molecule, the result in experiment [1] was inactive.
Consider `CC1=C(C(=O)Nc2ccccc2Cl)C(c2ccncc2)NC(=S)N1` (centres undefined), for which, in the experiment with MCF7, the Activity is reported as 72%. The result in experiment [1] was inactive.
The corresponding values for `CNC(=O)C1=C(C)NC(=S)NC1c1ccccc1O` (centres undefined) are 45% and “inactive”.
As for `CNC(=O)C1=C(C)NC(=O)NC1c1ccncc1` (centres undefined), the Activity in the experiment with MCF7 worked out at 64%. Further, in experiment [1], the outcome was inactive.
Regarding `CNC(=O)C1=C(C)NC(=O)NC1c1ccco1` (centres undefined), the Activity in the experiment with MCF7 turned out to be 61%. Also, in experiment [1], the result was inactive.
With `CNC(=O)C1=C(C)NC(=O)NC1c1ccc(O)c(OC)c1` (centres undefined), the Activity in the experiment on MCF7 was 49%. Moreover, the outcome in experiment [1] was inactive.
The corresponding values for `CNC(=O)C1=C(C)NC(=S)NC1c1ccc(OC)cc1` (centres undefined) are 48% and “inactive”.
For `CC1=C(C(=O)Nc2ccccc2Cl)C(c2ccccc2)NC(=N)N1C#N` (centres undefined), in the experiment on MCF7, the Activity amounted to 35%. Further, the result in experiment [1] was inactive.
For `CC1=C(C(=O)Nc2ccccc2Cl)C(c2ccco2)NC(=O)N1` (centres undefined), the Activity in the experiment with MCF7 was determined as 69%. Moreover, the outcome in experiment [1] was inactive.
On the same counts, the results for `CC1=C(C(=O)Nc2ccccc2Cl)C(C(=O)/C=C/c2ccccc2)NC(=S)N1` (centres undefined) are 71% and “inactive”.
On the same counts, the results for `CC1=C(C(=O)Nc2ccccc2Cl)C(c2ccccc2)NC(=S)N1` (centres undefined) are 25% and “inactive”.
On the same counts, the results for `CNC(=O)C1=C(C)NC(=O)NC1c1ccc(OC)cc1` (centres undefined) are 41% and “inactive”.
Turning to `CC1=C(C(=O)Nc2ccccc2Cl)C(c2ccc(Br)cc2)NC(=S)N1` (centres undefined), the Activity with MCF7 worked out at 18%. Moreover, in experiment [1], the result was inactive.
On the same counts, the results for `CC1=C(C(=O)Nc2ccccc2Cl)C(c2ccccc2)NC(=O)N1` (centres undefined) are 30% and “inactive”.
The corresponding values for `CNC(=O)C1=C(C)NC(=O)NC1C(=O)/C=C/c1ccccc1` (centres undefined) are 47% and “inactive”.
Take `CC1=C(C(=O)Nc2ccccc2Cl)C(c2ccncc2)NC(=O)N1` (centres undefined): the Activity in the experiment with MCF7 was 59%. Further, the result in experiment [1] was inactive.
`COc1ccc(C2NC(=O)NC(C)=C2C(=O)Nc2ccccc2Cl)cc1` (centres undefined): the Activity with MCF7 was 51%. Moreover, the result in experiment [1] was inactive.
As for `CNC(=O)C1=C(C)NC(=S)NC1c1cccc([N+](=O)[O-])c1` (centres undefined), the IC50 in experiment [2] is 58 µg. For the same molecule, in the experiment with MCF7, the Activity came out at 39%.
With `CNC(=O)C1=C(C)NC(=S)NC1c1ccco1` (centres undefined), the Activity in the experiment with MCF7 was 57%. In experiment [1], the result was inactive.
In the case of `CC1=C(C(=O)Nc2ccccc2Cl)C(c2ccc(Br)cc2)NC(=O)N1` (centres undefined), the Activity in the experiment on MCF7 is reported as 7%. The outcome in experiment [1] was inactive.
On the same counts, the results for `CC1=C(C(=O)Nc2ccccc2Cl)C(c2ccccc2O)NC(=S)N1` (centres undefined) are 49% and “inactive”.
Consider `CC1=C(C(=O)Nc2ccccc2Cl)C(c2cccc([N+](=O)[O-])c2)NC(=O)N1` (centres undefined), for which the Activity in the experiment with MCF7 is listed as 29%. For the same molecule, in experiment [1], the result was inactive.
On the same counts, the results for `CC1=C(C(=O)Nc2ccccc2Cl)C(c2ccco2)NC(=S)N1` (centres undefined) are 76% and “inactive”.
The corresponding values for `COc1cc(C2NC(=S)NC(C)=C2C(=O)Nc2ccccc2Cl)ccc1O` (centres undefined) are 45% and “inactive”.
On the same counts, the results for `CC1=C(C(=O)Nc2ccccc2Cl)C(c2cccc([N+](=O)[O-])c2)NC(=S)N1` (centres undefined) are 13% and “inactive”.
As to `CNC(=O)C1=C(C)NC(=S)NC1c1ccccc1` (centres undefined), the Activity in the experiment with MCF7 was determined as 35%. The result in experiment [1] was inactive.
In the case of `CC1=C(C(=O)Nc2ccccc2Cl)C(c2ccccc2O)NC(=O)N1` (centres undefined), the Activity with MCF7 is given as 58%. Further, in experiment [1], the result was inactive.

The record behind these values is ChEMBL document CHEMBL1154086, “Novel Biginelli dihydropyrimidines with potential anticancer activity: a parallel synthesis and CoMSIA study” (Eur J Med Chem, 2009).
